Data published in ChEMBL document CHEMBL2157952, “Chemotherapy of leishmaniasis. Part IX: synthesis and bioevaluation of aryl substituted ketene dithioacetals as antileishmanial agents” (Bioorg Med Chem Lett, 2012).
Calls of active or inactive are those of the source. No cut-off for these calls is given here.

How the values were obtained:
Leishmania donovani [1] = experiment: Antileishmanial activity against Leishmania donovani amastigotes infected in mouse J774A.1 cells after 72 hrs by luciferase reporter gene based luminometric analysis; format: functional, organism-based; conditions: J774.A1, 72 h
Summary of the method: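 J-774A.1 macrophages seeded at 4 × 10⁴/well in RPMI-1640 + 10% FCS, 37 °C, CO₂. After 24 h, infected with stationary-phase luciferase-expressing promastigotes (4 × 10⁵/well). Medium replaced with compound, seven-point twofold dilutions from 40 µM, for 72 h. Steady Glo added, luminescence read as RLU. IC50 by nonlinear regression with four-parameter Hill fit.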

Leishmania donovani [2] = experiment: Antileishmanial activity against Leishmania donovani MHOM/IN/80/Dd8 amastigotes infected in golden hamster assessed as inhibition of parasite multiplication at 50 mg/kg, ip for 5 days measured on day 7 by Giemsa staining; format: functional; conditions: for inhibition in vivo at 50 mg/kg: MHOM/IN/80/Dd8, ip, route intraperitoneal
Summary of the method: (§1)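 Golden hamsters (inbred, either sex, 40–45 g) infected intracardially with 1 × 10⁷ amastigotes each; infection establishes in 15–20 days. Animals randomized by biopsy parasite burden, 5–6 per sample. Dosing began 2 days after biopsy, five consecutive days. Post-treatment biopsy on day 7 after last dose, amastigotes counted by Giemsa staining. PI = 100 − [ANAT × 100/(INAT × TIUC)] versus untreated controls.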

[3] = Cytotoxicity against human KB cells assessed as cell viability after 72 hrs by MTT assay; format: cell-based
Summary of the method: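 Exponentially growing KB cells at 1 × 10⁵/well exposed 72 h at 37 °C in humidified CO₂/air to seven-point threefold dilutions from 400 µM; DMSO vehicle wells as control. MTT (5 mg/ml) added 2 h at 37 °C, supernatant removed, DMSO added, absorbance at 544 nm. CC50 is the concentration giving 50% viability reduction versus medium-only cells.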

[4] = Selectivity index, ratio of CC50 for human KB cells to IC50 for Leishmania donovani amastigotes infected in mouse J774A.1 cells; format: functional
Summary of the method: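 SI = CC50 (KB cells, MTT, 72 h) divided by IC50 against intracellular amastigotes in J-774A.1 macrophages (luciferase read-out, 72 h).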

Leishmania donovani [5] = experiment: Antileishmanial activity against Leishmania donovani MHOM/IN/80/Dd8 amastigotes infected in golden hamster assessed as inhibition of parasite multiplication at 30 mg/kg, po for 5 days measured on day 7 by Giemsa staining; format: functional; summary of the method: as §1

| IC50 (Leishmania donovani [1]) [µM] | SMILES | inhibition (Leishmania donovani [2]) | CC50 at 72 h [3] [µM] | Ratio CC50/IC50 [4] | inhibition in vivo at 30 mg/kg (Leishmania donovani [5]) [%] | inhibition in vivo at 50 mg/kg (Leishmania donovani [2]) [%] |
| --- | --- | --- | --- | --- | --- | --- |
| > 40 | CSC(=CC(=O)/C=C/c1ccc(-n2ccnc2)cc1)SC | inactive | – | – | – | – |
| 12.5 | CCCCCCCCCCCCCCCCOP(=O)([O-])OCC[N+](C)(C)C [MILTEFOSINE] | – | 3.23 | 0.26 | 95.3 | – |
| > 40 | CSC(=CC(=O)/C=C/c1ccc(F)cc1)SC | inactive | – | – | – | – |
| > 40 | CSC(=CC(=O)/C=C/c1ccccc1Cl)SC | inactive | – | – | – | – |
| > 40 | CSC(=CC(=O)/C=C/c1ccc([N+](=O)[O-])cc1)SC | inactive | – | – | – | – |
| 5.12 | CSC(=CC(=O)/C=C/c1cccc([N+](=O)[O-])c1)SC | – | 9.83 | 1.92 | – | 82.8 |
| 3.56 | COc1cc(/C=C/C(=O)C=C(SC)SC)ccc1OCc1ccccc1 | – | 204 | 57.26 | – | 78 |
| > 20 | CSC(=CC(=O)/C=C/c1ccc(Cl)cc1)SC | inactive | – | – | – | – |
| > 20 | CSC(=CC(=O)/C=C/c1ccc(-n2cnnc2)cc1)SC | inactive | – | – | – | – |
